The values below come from ChEMBL document CHEMBL1914346, “Discovery and synthesis of novel substituted benzocoumarins as orally active lipid modulating agents” (Bioorg Med Chem Lett, 2011).

Data set [1] concerns the target T1, 3-hydroxy-3-methylglutaryl-coenzyme A reductase (Homo sapiens) (UniProt P04035).
T1 sequence (whole entry): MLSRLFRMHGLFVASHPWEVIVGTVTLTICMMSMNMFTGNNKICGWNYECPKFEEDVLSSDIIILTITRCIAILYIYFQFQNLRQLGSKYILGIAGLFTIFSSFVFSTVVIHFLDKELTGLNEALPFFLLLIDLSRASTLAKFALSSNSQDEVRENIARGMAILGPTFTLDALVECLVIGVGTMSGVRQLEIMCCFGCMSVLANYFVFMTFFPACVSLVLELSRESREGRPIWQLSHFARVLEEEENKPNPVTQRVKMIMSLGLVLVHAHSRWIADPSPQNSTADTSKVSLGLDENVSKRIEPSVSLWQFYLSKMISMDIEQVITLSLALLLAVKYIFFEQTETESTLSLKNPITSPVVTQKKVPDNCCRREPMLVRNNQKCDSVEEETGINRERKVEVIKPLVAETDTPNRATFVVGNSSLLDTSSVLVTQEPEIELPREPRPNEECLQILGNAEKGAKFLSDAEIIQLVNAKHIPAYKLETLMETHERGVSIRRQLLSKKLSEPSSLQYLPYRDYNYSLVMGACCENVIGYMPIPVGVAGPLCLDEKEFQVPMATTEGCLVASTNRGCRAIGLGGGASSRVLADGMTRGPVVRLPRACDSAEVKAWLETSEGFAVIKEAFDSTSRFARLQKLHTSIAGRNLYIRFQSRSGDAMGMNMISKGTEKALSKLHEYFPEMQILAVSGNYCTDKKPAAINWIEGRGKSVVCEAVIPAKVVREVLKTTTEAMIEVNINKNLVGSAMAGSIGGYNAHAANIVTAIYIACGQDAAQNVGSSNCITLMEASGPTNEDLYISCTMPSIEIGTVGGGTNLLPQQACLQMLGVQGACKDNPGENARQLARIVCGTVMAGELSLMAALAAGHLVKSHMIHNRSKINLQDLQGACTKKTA
Kind of data set: Inhibition of HMG-CoA reductase using HMG-CoA as substrate at 100 uM. In short, it runs like this: (§1)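 HMG-CoA reductase kit assay using supplied HMGR enzyme, HMG-CoA substrate, NADPH and assay buffer. Test concentrations were 5, 10, 25, 50 and 100 µM, with % inhibition recorded at each.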

The target of data set [2] is T1, 3-hydroxy-3-methylglutaryl-coenzyme A reductase (Homo sapiens). Kind of data set: Inhibition of HMG-CoA reductase using HMG-CoA as substrate at 50 uM. In short, it runs like this:
as §1

Data set [3] has as its system Syrian golden hamster. Description: Antidyslipidemic activity in high fat diet-fed dyslipidemic syrian golden hamster model assessed as decrease in serum total cholesterol level at 25 mg/kg, po administered once daily for 7 days relative to vehicle treated control. The format is functional, Mesocricetus auratus. Also noted: scale not given: the % may be the effect or the level left. Summed up: (§2)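 Male Golden Syrian hamsters, 12 weeks old, 110 ± 10 g, eight per group, fed high-fat diet plus fructose daily on days 1–10. Oral dosing once daily on days 4–10 in 0.1% gum acacia; HFD-fed vehicle animals served as controls. After the last dose, retro-orbital blood was taken into EDTA and plasma lipids were measured enzymatically on an autoanalyzer. Results are % change versus HFD controls; t-test/ANOVA, p<0.05.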

Data set [4] concerns Syrian golden hamster. Kind of data set: Antidyslipidemic activity in high fat diet-fed dyslipidemic syrian golden hamster model assessed as increase in serum HDL level at 25 mg/kg, po administered once daily for 7 days relative to vehicle treated control. The format is functional, Mesocricetus auratus. Summed up:
as §2

The target in data set [5] is T1, 3-hydroxy-3-methylglutaryl-coenzyme A reductase (Homo sapiens). Kind of data set: Inhibition of HMG-CoA reductase using HMG-CoA as substrate at 10 uM. In short, it runs like this: as §1
The target is the same in data set [6]. Description: Inhibition of HMG-CoA reductase using HMG-CoA as substrate at 5 uM. In short, it runs like this: as §1
Data set [7] relates to Syrian golden hamster. Kind of data set: Antidyslipidemic activity in high fat diet-fed dyslipidemic syrian golden hamster model assessed as increase in serum ratio of HDL/total cholesterol level at 25 mg/kg, po administered once daily for 7 days relative to vehicle treated control. The format is functional, Mesocricetus auratus. Summed up:
as §2

The target in data set [8] is T1, 3-hydroxy-3-methylglutaryl-coenzyme A reductase (Homo sapiens). Kind of data set: Inhibition of HMG-CoA reductase using HMG-CoA as substrate at 25 uM. In short, it runs like this:
as §1

The subject of data set [9] is Syrian golden hamster. Kind of data set: Antidyslipidemic activity in high fat diet-fed dyslipidemic syrian golden hamster model assessed as decrease in serum triglyceride level at 25 mg/kg, po administered once daily for 7 days relative to vehicle treated control. The data set is classed as functional, Mesocricetus auratus. Also noted: scale not given: the % may be the effect or the level left. In short, it runs like this: as §2

Data set [10] deals with Syrian golden hamster. Kind of data set: Antidyslipidemic activity in high fat diet-fed dyslipidemic syrian golden hamster model assessed as decrease in serum LDL level at 25 mg/kg, po administered once daily for 7 days relative to vehicle treated control. The format is functional, Mesocricetus auratus. Further details: scale not given: the % may be the effect or the level left. Summed up:
as §2

The nature of data set [11]: Antioxidant activity assessed as trolox equivalent by TEAC assay. The data set is classed as functional.
The subject of data set [12] is Syrian golden hamster. Kind of data set: Antidyslipidemic activity in high fat diet-fed dyslipidemic syrian golden hamster model assessed as decrease in serum LDL level at 10 mg/kg, po administered once daily for 7 days relative to vehicle treated control. The data set is classed as functional, Mesocricetus auratus. Also noted: scale not given: the % may be the effect or the level left. In short, it runs like this: as §2

Data set [13] has as its system Syrian golden hamster. Description: Antidyslipidemic activity in high fat diet-fed dyslipidemic syrian golden hamster model assessed as decrease in serum triglyceride level at 10 mg/kg, po administered once daily for 7 days relative to vehicle treated control. The format is functional, Mesocricetus auratus. Also noted: scale not given: the % may be the effect or the level left. Summed up:
as §2

The subject of data set [14] is Syrian golden hamster. Description: Toxicity in syrian golden hamster. The note with it: in vivo. The data set is classed as organism-based, Mesocricetus auratus. Summed up:
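HFD-fed male Golden Syrian hamsters, eight per group, dosed orally at 10 mg/kg once daily for 7 days in 0.1% gum acacia. Body weight was recorded daily and food intake was monitored, then compared with HFD vehicle controls.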

Data set [15] deals with Syrian golden hamster. Kind of data set: Antidyslipidemic activity in high fat diet-fed dyslipidemic syrian golden hamster model assessed as increase in serum ratio of serum HDL/total cholesterol level at 10 mg/kg, po administered once daily for 7 days relative to vehicle treated control. The data set is classed as functional, Mesocricetus auratus. In short, it runs like this:
as §2

Data set [16] relates to Syrian golden hamster. Kind of data set: Antidyslipidemic activity in high fat diet-fed dyslipidemic syrian golden hamster model assessed as decrease in serum total cholesterol level at 10 mg/kg, po administered once daily for 7 days relative to vehicle treated control. The format is functional, Mesocricetus auratus. Further details: scale not given: the % may be the effect or the level left. In short, it runs like this:
as §2

The test system of data set [17] is Syrian golden hamster. Description: Antidyslipidemic activity in high fat diet-fed dyslipidemic syrian golden hamster model assessed as increase in serum HDL level at 10 mg/kg, po administered once daily for 7 days relative to vehicle treated control. The format is functional, Mesocricetus auratus. In short, it runs like this:
as §2

The subject of data set [18] is Syrian golden hamster. Description: Antidyslipidemic activity in high fat diet-fed dyslipidemic syrian golden hamster model assessed as increase in serum LDL level at 10 mg/kg, po administered once daily for 7 days relative to vehicle treated control. The format is functional, Mesocricetus auratus. Summed up: as §2
Data set [19] deals with Syrian golden hamster. Description: Antidyslipidemic activity in high fat diet-fed dyslipidemic syrian golden hamster model assessed as decrease in serum HDL level at 10 mg/kg, po administered once daily for 7 days relative to vehicle treated control. The data set is classed as functional, Mesocricetus auratus. Also noted: scale not given: the % may be the effect or the level left. Summed up:
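Male Golden Syrian hamsters (12 weeks, 110 ± 10 g) fed high fat diet with fructose daily days 1–10; dosed orally once daily days 4–10 in 0.1% gum acacia vehicle, eight per group. Blood drawn from retro-orbital plexus into EDTA after last dose; plasma HDL-C by enzymatic auto-analyzer. Reported as % change versus vehicle-treated HFD group; t-test/ANOVA, p < 0.05.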

For the compound `CC[C@H](C)C(=O)O[C@H]1C[C@@H](C)C=C2C=C[C@H](C)[C@H](CC[C@@H]3C[C@@H](O)CC(=O)O3)[C@H]21` [LOVASTATIN], the inhibition in data set [1] was found to be 84.4%; in data set [2], 77.3%; in data set [5], 46.7%; in data set [6], 27.5%; in data set [8], 69.1%. The Activity in [3] is 9%; in [4], 3%; in [7], 12%; in data set [9], 29%; in data set [10], 11%.
With `Cc1cccc(C)c1N/C=C1\C=C(C=O)c2c(ccc3c(C)cc(=O)oc23)C1=O`, the Activity in [11] was 0.99 mM; in [12], 40%; in data set [13], 16%; in data set [14] it was “Non-toxic”; in data set [15], 43%; in data set [16], 30%. In addition, the Activity in data set [17] worked out at 1%.
Turning to `COc1cccc(CN/C=C2\C=C(C=O)c3c(ccc4c(C)cc(=O)oc34)C2=O)c1`, the Activity in data set [11] is 1.26 mM; in data set [12], 59%; in data set [13] it was 52%; in data set [14] it was “Non-toxic”; in data set [15] it was 93%; in data set [16] it was 47%. Further, the Activity in data set [17] worked out at 3%.
For the compound `Cc1cc(=O)oc2c3c(ccc12)C(=O)/C(=C/NC1CCCCC1)C=C3C=O`, the Activity in data set [11] is 0.3 mM; in data set [12], 10%; in data set [13], 62%; in data set [14] it was “Non-toxic”; in data set [15] it was 17%; in [16], 14%. The Activity in [17] turned out to be 1%.
Turning to `CC(C)c1c(C(=O)Nc2ccccc2)c(-c2ccccc2)c(-c2ccc(F)cc2)n1CC[C@@H](O)C[C@@H](O)CC(=O)O` [ATORVASTATIN], the Activity in [12] is reported as 23%; in data set [13], 67%; in data set [15] it was 83%; in [16], 25%; in data set [17], 2%.
For the compound `Cc1cc(=O)oc2c3c(ccc12)C(=O)/C(=C/NCCCO)C=C3C=O`, the Activity in data set [11] is 1.46 mM; in [12], 21%; in data set [13], 50%; in [14], “Non-toxic”; in data set [15], 39%; in data set [16], 26%. Also, in data set [17], the Activity was found to be 3%.
As to `Cc1cc(=O)oc2c3c(ccc12)C(=O)/C(=C/Nc1ccccc1O)C=C3C=O`, the Activity was 0.36 mM in data set [11]; 42% in data set [13]; “Non-toxic” in data set [14]; 12% in data set [18]; 19% in data set [15]; 3% in data set [16]. Further, in data set [17], the Activity is reported as 15%.
As for `Cc1cc(=O)oc2c3c(ccc12)C(=O)/C(=C/NCC(C)(C)CO)C=C3C=O`, the Activity in data set [11] was 1.9 mM; in data set [12] it was 36%; in [13], 49%; in data set [14], “Non-toxic”; in data set [15], 61%; in [16], 36%. The Activity in [17] turned out to be 1%.
Turning to `Cc1cc(=O)oc2c3c(ccc12)C(=O)/C(=C/NCCCl)C=C3C=O`, the Activity was 0.38 mM in data set [11]; 14% in data set [12]; 47% in [13]; “Non-toxic” in data set [14]; 9% in data set [15]; 17% in data set [16]. Besides, the Activity in data set [17] came to 19%.
For the compound `Cc1cc(=O)oc2c3c(ccc12)C(=O)/C(=C/NCCBr)C=C3C=O`, the Activity in data set [11] was 0.1 mM; in [12], 10%; in data set [13] it was 40%; in [14], “Non-toxic”; in data set [19], 1%; in [15], 15%. The Activity in data set [16] amounted to 13%.
Consider `Cc1cc(=O)oc2c3c(ccc12)C(=O)/C(=C/NC12CC4CC(CC(C4)C1)C2)C=C3C=O`, for which the Activity in [11] was 0.99 mM; in data set [12] it was 59%; in [13], 48%; in data set [14], “Non-toxic”; in [15] it was 93%; in [16], 48%. Moreover, the Activity in [17] is 1%.
In the case of `O=C1O[C@H]([C@@H](O)CO)C(O)=C1O`, the Activity in data set [11] was 3.13 mM.
